Drawing on ChEMBL document CHEMBL1811898, “Discovery and structure-activity relationships of modified salicylanilides as cell permeable inhibitors of poly(ADP-ribose) glycohydrolase (PARG)” (J Med Chem, 2011), this text covers inhibition, IC50 and Ratio IC50 for 30 compounds.

Active and inactive are the calls of the source. No cut-off for these calls is given here. A value given as a limit tells only on which side of the number the result lay.

The nature of assay [1]: Inhibition of alcohol dehydrogenase.
Assay [2] deals with T1, NAD-dependent protein deacetylase sirtuin-1 (Homo sapiens) (UniProt Q96EB6).
T1 sequence (whole entry): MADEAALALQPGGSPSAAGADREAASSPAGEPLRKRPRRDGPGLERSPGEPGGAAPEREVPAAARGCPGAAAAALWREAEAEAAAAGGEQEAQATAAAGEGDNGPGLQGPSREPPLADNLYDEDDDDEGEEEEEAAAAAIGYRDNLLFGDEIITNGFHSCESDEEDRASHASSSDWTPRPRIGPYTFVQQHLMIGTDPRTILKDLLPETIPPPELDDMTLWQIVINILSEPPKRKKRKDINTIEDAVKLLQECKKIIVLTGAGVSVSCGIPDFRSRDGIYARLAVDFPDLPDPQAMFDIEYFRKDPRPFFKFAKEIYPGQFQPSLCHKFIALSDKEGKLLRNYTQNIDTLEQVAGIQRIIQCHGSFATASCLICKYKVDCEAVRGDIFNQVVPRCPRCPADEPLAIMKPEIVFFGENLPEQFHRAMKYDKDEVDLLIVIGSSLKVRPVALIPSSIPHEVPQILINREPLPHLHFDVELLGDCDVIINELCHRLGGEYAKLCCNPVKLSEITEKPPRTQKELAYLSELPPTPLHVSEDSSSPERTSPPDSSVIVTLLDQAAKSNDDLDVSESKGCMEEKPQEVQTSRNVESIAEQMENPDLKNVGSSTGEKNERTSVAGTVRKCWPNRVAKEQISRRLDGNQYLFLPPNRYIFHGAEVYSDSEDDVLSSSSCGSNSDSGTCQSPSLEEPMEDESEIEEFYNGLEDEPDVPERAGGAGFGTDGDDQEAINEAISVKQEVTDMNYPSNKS
As to the kind of experiment: Inhibition of SIRT1.

For assay [3], the target named is Poly(ADP-ribose) glycohydrolase (Homo sapiens) (UniProt Q86W56). Nature of the assay: Inhibition of PARG using [alpha-32P]ADP-ribose polymers at 500 uM after 5 mins by TRAP assay.
Assay [4] deals with Poly [ADP-ribose] polymerase 1 (Homo sapiens, UniProt P09874). Nature of the assay: Inhibition of PARP-1 using [32P]-NAD+ after 15 mins.
Assay [5] concerns the target Poly(ADP-ribose) glycohydrolase (Homo sapiens) (UniProt Q86W56). Conditions: SCC-25, 1 mM.
Assay [6] shares this target. Conditions: SCC-25, 1 mM. The source holds these as a separate data set.
Assay [7] has as its target PARP 1, 2 and 3 (Homo sapiens) (UniProt P09874+Q9Y6F1+Q9UGN5). As to the kind of experiment: Inhibition of PARP in human SCC25 cells assessed as inhibition of MNNG-induced NAD(H) depletion at 1 mM preincubated for 5 mins before MNNG challenge measured after 30 mins. The assay is classed as cell-based. Conditions: SCC-25. An outline of the steps:
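SCC-25 cells (90% confluent, 35 mm dishes) pretreated 5 min with compound, then 5 μg/mL MNNG for 30 min; HClO4 extraction, KOH/KH2PO4 neutralization; NAD by enzymatic cycling (alcohol dehydrogenase, phenazine ethosulfate, MTT, 37°C 30 min), A570; normalized to cell protein.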

Assay [8] has as its target Poly(ADP-ribose) glycohydrolase (Homo sapiens) (UniProt Q86W56). Particulars: SCC-25, 1 mM. The source holds these as a separate data set.
For assay [9] the target is unchanged. Nature of the assay: Inhibition of PARG using [alpha-32P]ADP-ribose polymers up to 500 uM after 5 mins by TRAP assay.
Assay [10] is described as follows: Selectivity ratio of IC50 for PARP-1 to IC50 for PARG.
The target in assay [11] is Poly(ADP-ribose) glycohydrolase (Homo sapiens) (UniProt Q86W56). As to the kind of experiment: Inhibition of PARG in human SCC25 cells assessed as inhibition of MNNG-induced poly(ADP-ribose) formation at 1 mM after 20 mins by chemiluminescent ELISA. The assay is classed as cell-based. Particulars: SCC-25. In short, it runs like this:
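SCC-25 cells at 90% confluence in 35 mm dishes; 5 μg/mL MNNG used to induce PAR; lysed in buffer with 1% SDS; ADP-ribose polymers quantified by chemiluminescent ELISA (kit protocol, minor changes); PAR normalized to cell count.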

Sequence of Poly [ADP-ribose] polymerase 1 (P09874 whole entry): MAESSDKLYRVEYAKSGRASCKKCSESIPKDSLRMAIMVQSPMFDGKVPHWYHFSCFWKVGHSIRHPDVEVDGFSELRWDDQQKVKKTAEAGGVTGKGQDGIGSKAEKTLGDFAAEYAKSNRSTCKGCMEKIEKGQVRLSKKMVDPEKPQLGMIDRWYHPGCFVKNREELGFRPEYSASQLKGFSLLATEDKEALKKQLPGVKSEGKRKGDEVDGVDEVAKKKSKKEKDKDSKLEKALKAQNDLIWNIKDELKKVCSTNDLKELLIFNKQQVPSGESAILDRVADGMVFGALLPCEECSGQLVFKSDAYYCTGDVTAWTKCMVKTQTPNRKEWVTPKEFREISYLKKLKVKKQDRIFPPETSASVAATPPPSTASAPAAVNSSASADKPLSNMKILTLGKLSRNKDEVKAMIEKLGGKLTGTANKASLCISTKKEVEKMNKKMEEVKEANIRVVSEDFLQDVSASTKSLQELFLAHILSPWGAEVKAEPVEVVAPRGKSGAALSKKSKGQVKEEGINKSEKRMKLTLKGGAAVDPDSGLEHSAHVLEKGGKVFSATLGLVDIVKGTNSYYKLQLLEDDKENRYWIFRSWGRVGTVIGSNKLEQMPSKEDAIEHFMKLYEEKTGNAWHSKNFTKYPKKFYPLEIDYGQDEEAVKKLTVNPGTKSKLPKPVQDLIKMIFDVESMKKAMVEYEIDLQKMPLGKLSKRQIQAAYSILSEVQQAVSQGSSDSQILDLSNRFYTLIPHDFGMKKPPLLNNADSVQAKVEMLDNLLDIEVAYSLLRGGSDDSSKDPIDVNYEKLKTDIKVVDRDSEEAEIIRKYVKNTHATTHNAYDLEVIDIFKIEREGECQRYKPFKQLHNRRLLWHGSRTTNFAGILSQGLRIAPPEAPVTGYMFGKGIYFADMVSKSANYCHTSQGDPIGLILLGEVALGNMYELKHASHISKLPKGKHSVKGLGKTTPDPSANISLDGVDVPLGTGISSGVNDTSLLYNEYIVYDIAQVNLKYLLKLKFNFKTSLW
Sequence of Poly(ADP-ribose) glycohydrolase (Homo sapiens) (Q86W56 whole entry, looked up): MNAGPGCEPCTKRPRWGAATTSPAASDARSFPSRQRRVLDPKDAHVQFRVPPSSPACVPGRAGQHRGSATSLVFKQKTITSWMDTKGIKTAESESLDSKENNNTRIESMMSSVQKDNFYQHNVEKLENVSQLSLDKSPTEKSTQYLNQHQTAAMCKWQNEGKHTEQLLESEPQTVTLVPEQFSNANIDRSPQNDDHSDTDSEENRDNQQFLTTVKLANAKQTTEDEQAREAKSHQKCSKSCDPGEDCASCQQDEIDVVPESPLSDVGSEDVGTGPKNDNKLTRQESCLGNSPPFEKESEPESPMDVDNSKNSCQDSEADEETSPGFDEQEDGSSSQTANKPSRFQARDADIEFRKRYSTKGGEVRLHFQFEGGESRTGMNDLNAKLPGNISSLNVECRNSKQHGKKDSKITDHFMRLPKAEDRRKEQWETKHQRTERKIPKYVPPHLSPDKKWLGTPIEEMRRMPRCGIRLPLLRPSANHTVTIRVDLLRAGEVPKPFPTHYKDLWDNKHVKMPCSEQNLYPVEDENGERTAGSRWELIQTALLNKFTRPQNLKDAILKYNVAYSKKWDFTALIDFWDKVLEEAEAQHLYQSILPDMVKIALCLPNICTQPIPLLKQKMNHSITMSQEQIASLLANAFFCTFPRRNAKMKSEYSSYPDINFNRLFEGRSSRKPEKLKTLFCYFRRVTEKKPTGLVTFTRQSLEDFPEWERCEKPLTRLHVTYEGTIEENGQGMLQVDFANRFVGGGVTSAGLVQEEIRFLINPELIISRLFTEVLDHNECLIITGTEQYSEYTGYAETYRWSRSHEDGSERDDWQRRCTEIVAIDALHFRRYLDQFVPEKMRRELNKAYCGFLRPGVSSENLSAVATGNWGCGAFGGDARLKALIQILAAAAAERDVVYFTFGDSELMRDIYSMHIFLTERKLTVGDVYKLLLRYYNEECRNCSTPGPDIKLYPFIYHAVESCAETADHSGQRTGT

With `Cc1ccc(NC(=O)c2cc(Cl)cc(Cl)c2O)cc1`, the inhibition result in [1] and in assay [2] was “inactive” each time. Also, the inhibition (commonly the drop in the measured response relative to a control, in per cent) in assay [3] came out at 10%.
As to `Cc1cc(NC(=O)c2cc(Cl)cc(Cl)c2O)ccc1Oc1ccc2ccccc2c1`, the inhibition result in assay [1] and in assay [2] was “inactive” in each case.
As for `Cc1cccc(NC(=O)c2cc(Cl)cc(Cl)c2O)c1`, the inhibition result in [1] and in assay [2] was “inactive” throughout. In addition, the inhibition in assay [3] is 10%.
For `O=C(Nc1cccc(Cl)c1)c1cc(Cl)cc(Cl)c1O`, in assay [4], the IC50 – broadly, the concentration that inhibits the measured activity by half – was 500 µM. In addition, the inhibition entry in assay [1] and in assay [2] was “inactive” each time.
Turning to `O=C(Nc1ccccc1)c1cc(Cl)cc(Cl)c1O`, the inhibition result in assay [1] and in assay [2] was “inactive” each time. The same compound came in with an inhibition in assay [3] of less than 10%.
With `O=C(Nc1ccc(Oc2ccc3ccccc3c2)c(Cl)c1)c1cc(Cl)cc(Cl)c1O`, the IC50 in assay [4] is 120 µM. The inhibition entry in [1] and in [2] was “inactive” each time. The inhibition result in [5], in assay [6] and in [8] was “Active” throughout. In addition, the inhibition in assay [7] came out at 40%.
The compound `O=C(O)c1ccccc1C(=O)Nc1ccc(Oc2ccc3ccccc3c2)c(Cl)c1` came in with an IC50 in assay [4] of 66 µM. The inhibition entry in assay [1] and in [2] was “inactive” each time.
Consider `O=C(Nc1ccc(Oc2ccc3ccccc3c2)c(C(F)(F)F)c1)c1cc(Cl)cc(Cl)c1O`, for which the inhibition result in assay [1] and in assay [2] was “inactive” throughout.
On to `Oc1c(Cl)cc(Cl)cc1CNc1ccc(Oc2ccc3ccccc3c2)c(Cl)c1`, for which the inhibition entry in assay [1], in assay [2] and in assay [9] was “inactive” throughout.
Turning to `O=C(Nc1ccc(O)c(Cl)c1)c1cc(Cl)cc(Cl)c1O`, the inhibition entry in assay [1] and in assay [2] was “inactive” throughout. Moreover, in [3], the inhibition is less than 10%.
Regarding `Oc1c(Cl)cc(Cl)cc1/C=N/c1ccc(Oc2ccc3ccccc3c2)c(Cl)c1`, the inhibition entry in assay [1], in assay [2] and in assay [9] was “inactive” each time.
On to `Cc1ccc(C(C)C)c(Br)c1Oc1ccc(Cl)cc1NC(=O)c1cc(Cl)cc(Br)c1O`, for which the IC50 in assay [4] was 78 µM. The inhibition result in assay [1] and in assay [2] was “inactive” each time.
As for `COc1c(Cl)cc(Cl)cc1C(=O)Nc1ccc(Oc2ccc3ccccc3c2)c(Cl)c1`, the inhibition entry in assay [1], in [2] and in [9] was “inactive” each time.
The compound `O=C(Nc1ccc(Oc2cc3ccccc3cc2Br)c(Cl)c1)c1cc(Cl)cc(Cl)c1O` came in with an IC50 in [4] of 123 µM. Besides, the Ratio IC50 in assay [10] is 15. The inhibition entry in assay [1] and in assay [2] was “inactive” each time.
Take `O=C(Nc1cc(Cl)ccc1Oc1ccc2ccccc2c1Cl)c1cc(Cl)cc(Br)c1O`: the inhibition entry in [1] and in assay [2] was “inactive” in each case.
In the case of `O=C(Nc1ccc(Oc2ccc3ccccc3c2)c(Cl)c1)c1ccccc1O`, the inhibition result in assay [1] and in assay [2] was “inactive” each time.
Take `O=C(Nc1ccc(Oc2ccc3ccccc3c2)c(Cl)c1)c1cccc(Cl)c1O`: the inhibition entry in [1] and in assay [2] was “inactive” each time.
Regarding `O=C(Nc1ccc(Oc2ccccc2)c(Cl)c1)c1cc(Cl)cc(Cl)c1O`, the inhibition result in assay [1] and in assay [2] was “inactive” each time.
Consider `O=C(Nc1ccc(Oc2ccc3ccccc3c2)cc1)c1cc(Cl)cc(Cl)c1O`, for which the inhibition entry in [1] and in assay [2] was “inactive” throughout.
With `Cc1ccc(Oc2ccc(NC(=O)c3cc(Cl)cc(Cl)c3O)cc2Cl)cc1`, the inhibition result in assay [1] and in assay [2] was “inactive” each time.
For `O=C(Nc1ccc(Oc2ccc3ccccc3c2)c(Cl)c1)c1cc(Cl)ccc1O`, the inhibition entry in [1] and in assay [2] was “inactive” each time.
For the compound `Cc1ccccc1NC(=O)c1cc(Cl)cc(Cl)c1O`, the inhibition entry in assay [1] and in assay [2] was “inactive” each time. This compound returned an inhibition in assay [3] of 10%.
On to `O=C(Nc1ccc(Oc2ccc3ccccc3c2)c(Cl)c1)c1cc(Cl)cc(Cl)c1`, for which the inhibition entry in [1], in [2] and in assay [9] was “inactive” throughout. Also, in assay [7], the inhibition entry was “Active”.
In the case of `Nc1ncnc2c1ncn2[C@@H]1O[C@H](CO[P@](=O)(O)O[P@@](=O)(O)OC[C@H]2NC[C@H](O)[C@@H]2O)[C@@H](O)[C@H]1O` [ADENOSINE DIPHOSPHATE (HYDROXYMETHYL)PYRROLIDINEDIOL], the IC50 in assay [4] was greater than 1000 µM.
Regarding `CN(C(=O)c1cc(Cl)cc(Cl)c1O)c1ccc(Oc2ccc3ccccc3c2)c(Cl)c1`, the inhibition entry in assay [1] and in [2] was “inactive” throughout.
Consider `O=C(Nc1ccc(Oc2ccc3ccccc3c2)c(F)c1)c1cc(Cl)cc(Cl)c1O`, for which the inhibition result in assay [1] and in assay [2] was “inactive” throughout.
With `O=C(Nc1ccccc1Cl)c1cc(Cl)cc(Cl)c1O`, half-maximal inhibition in [4] (IC50) was put at 500 µM. Besides, the inhibition entry in [1] and in assay [2] was “inactive” in each case. In assay [3], this compound registered an inhibition of 10%.
On to `NC(=O)c1cc(Cl)cc(Cl)c1O`, for which the inhibition entry in assay [1] and in [2] was “inactive” throughout. The same compound gave an inhibition in assay [3] of less than 10%. Moreover, in [7], the inhibition result is “Active”.
In the case of `O=C(Nc1ccc(Cl)cc1)c1cc(Cl)cc(Cl)c1O`, the inhibition result in assay [1] and in assay [2] was “inactive” each time. Besides, in assay [7], the inhibition result was “Active”.
For `NC(=O)c1ccccc1` [BENZAMIDE], the IC50 in [4] was found to be 5.4 µM. In addition, the inhibition result in assay [11] and in [7] was “Active” each time.
